From ChEMBL document CHEMBL1629497, “Synthesis and biological evaluation of new N-alkyl 1-aryl-5-(1H-pyrrol-1-yl)-1H-pyrazole-3-carboxamides as cannabinoid receptor ligands” (Eur J Med Chem, 2010)
pKi: −log10 of the molar value. The source made the active and inactive calls. No cut-off for these calls is given here.

Experiments:
Cannabinoid receptor 1 = Cannabinoid receptor 1 (Homo sapiens, UniProt P21554); assay: biochemical; type: cell-based, HEK293
Cannabinoid receptor 2 = Cannabinoid receptor 2 (Homo sapiens, UniProt P34972); assay: Displacement of [3H]CP-55,940 from recombinant human CB2 receptor transfected in HEK cells; type: cell-based, HEK293
In short: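 Competition binding used membranes from HEK cells transfected with hCB1 or hCB2. Data are means of at least three experiments in duplicate. The selectivity index is Ki(CB2)/Ki(CB1).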

Rattus norvegicus [1] = assay: Antiobesity activity in diet-induced obese Wistar rat assessed as water intake at 1 mg/kg, ip measured after 24 hrs relative to vehicle-treated control; type: functional, organism-based; parameters: dose 1 mg/kg
In short: (§1)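 Adult male Wistar rats (~500 g) were individually housed on an inverted 12:12 h cycle with free access to chow and water. Groups of 7–8, matched for body weight and 3-day food intake, received vehicle or compound i.p. (saline with a few drops of Tween 80, 3 mL/kg) 30 min before lights off. Food and water were weighed at 1–6 h and 24 h. Analysis was by ANOVA and Mann-Whitney.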

Rattus norvegicus [2] = assay: Antiobesity activity in diet-induced obese Wistar rat assessed as water intake at 10 mg/kg, ip measured after 24 hrs relative to vehicle-treated control; type: functional, organism-based; parameters: dose 10 mg/kg
In short: as §1

Rattus norvegicus [3] = assay: Antiobesity activity in diet-induced obese Wistar rat assessed as water intake at 10 mg/kg, ip measured upto 6 hrs relative to vehicle-treated control; type: functional, organism-based; parameters: dose 10 mg/kg
In short: as §1

Rattus norvegicus [4] = assay: Antiobesity activity in diet-induced obese Wistar rat assessed as water intake at 3 mg/kg, ip measured after 24 hrs relative to vehicle-treated control; type: functional, organism-based; parameters: dose 3 mg/kg
In short: as §1

Rattus norvegicus [5] = assay: Antiobesity activity in diet-induced obese Wistar rat assessed as water intake at 3 mg/kg, ip measured upto 6 hrs relative to vehicle-treated control; type: functional, organism-based; parameters: dose 3 mg/kg
In short: as §1

Rattus norvegicus [6] = assay: Antiobesity activity in diet-induced obese Wistar rat assessed as reduction in food intake at 3 mg/kg, ip measured after 1 to 6 hrs relative to vehicle-treated control; type: functional; parameters: scale not given: the % may be the effect or the level left; settings: route intraperitoneal
In short: as §1

Rattus norvegicus [7] = assay: Antiobesity activity in diet-induced obese Wistar rat assessed as reduction in food intake at 10 mg/kg, ip measured after 24 hrs relative to vehicle-treated control; type: functional, organism-based; parameters: dose 10 mg/kg
In short: as §1

Rattus norvegicus [8] = assay: Antiobesity activity in diet-induced obese Wistar rat assessed as reduction in food intake at 3 mg/kg, ip measured after 24 hrs relative to vehicle-treated control; type: functional, organism-based; parameters: dose 3 mg/kg
In short: as §1

Rattus norvegicus [9] = assay: Antiobesity activity in diet-induced obese Wistar rat assessed as reduction in food intake at 10 mg/kg, ip measured after 1 to 6 hrs relative to vehicle-treated control; type: functional; parameters: scale not given: the % may be the effect or the level left; settings: route intraperitoneal
In short: as §1

Rattus norvegicus [10] = assay: Antiobesity activity in diet-induced obese Wistar rat assessed as water intake at 0.1 mg/kg, ip measured after 24 hrs relative to vehicle-treated control; type: functional, organism-based; parameters: dose 0.1 mg/kg
In short: as §1

[11] = Half life in Wistar rat brain at 10 mg/kg, ip; type: ADME, organism-based; parameters: dose 10 mg/kg, route intraperitoneal
In short: (§2)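 Rats (n = 18) were dosed at 10 mg/kg i.p. in 2% Tween 80/98% saline (1 mL/kg). Plasma and brain were sampled at 30, 60, 120, 240 and 480 min and 24 h, then stored at −80 °C. Samples were extracted with internal standard and quantified by LC-MS/MS against calibration curves. Non-compartmental analysis was used, and brain penetration was taken as the AUC ratio. Values are means of three rats.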

Rattus norvegicus [12] = assay: Antiobesity activity in diet-induced obese Wistar rat assessed as reduction in food intake at 1 mg/kg, ip measured after 24 hrs relative to vehicle-treated control; type: functional, organism-based; parameters: dose 1 mg/kg
In short: as §1

Rattus norvegicus [13] = assay: Antiobesity activity in diet-induced obese Wistar rat assessed as water intake at 0.1 mg/kg, ip measured upto 6 hrs relative to vehicle-treated control; type: functional, organism-based; parameters: dose 0.1 mg/kg
In short: as §1

Rattus norvegicus [14] = assay: Antiobesity activity in diet-induced obese Wistar rat assessed as reduction in food intake at 1 mg/kg, ip measured after 1 to 6 hrs relative to vehicle-treated control; type: functional; parameters: scale not given: the % may be the effect or the level left; settings: route intraperitoneal
In short: as §1

[15] = Tmax in Wistar rat brain at 10 mg/kg, ip; type: ADME, organism-based; parameters: dose 10 mg/kg, route intraperitoneal
In short: as §2

[16] = AUC (last) in Wistar rat plasma at 10 mg/kg, ip; type: ADME, organism-based; parameters: dose 10 mg/kg, route intraperitoneal, time 0 - last
In short: as §2

[17] = Tmax in Wistar rat plasma at 10 mg/kg, ip; type: ADME, organism-based; parameters: dose 10 mg/kg, route intraperitoneal
In short: as §2

[18] = Half life in Wistar rat plasma at 10 mg/kg, ip; type: ADME, organism-based; parameters: dose 10 mg/kg, route intraperitoneal
In short: as §2

[19] = AUC in Wistar rat brain at 10 mg/kg, ip; type: ADME, organism-based; parameters: dose 10 mg/kg, route intraperitoneal
In short: as §2

Rattus norvegicus [20] = assay: Antiobesity activity in diet-induced obese Wistar rat assessed as reduction in food intake at 0.1 mg/kg, ip measured after 1 to 6 hrs relative to vehicle-treated control; type: functional, organism-based; parameters: dose 0.1 mg/kg
In short: as §1

Rattus norvegicus [21] = assay: Antiobesity activity in diet-induced obese Wistar rat assessed as water intake at 1 mg/kg, ip measured after upto 6 hrs relative to vehicle-treated control; type: functional, organism-based; parameters: dose 1 mg/kg
In short: as §1

[22] = Mean residence time in Wistar rat brain at 10 mg/kg, ip; type: ADME, organism-based; parameters: dose 10 mg/kg, route intraperitoneal
In short: as §2

[23] = Mean residence time in Wistar rat plasma at 10 mg/kg, ip; type: ADME, organism-based; parameters: dose 10 mg/kg, route intraperitoneal
In short: as §2

Brain = assay: Drug level in Wistar rat brain at 10 mg/kg, ip; type: ADME, organism-based; parameters: dose 10 mg/kg, route intraperitoneal; settings: in vivo
In short: as §2

[24] = Cmax in Wistar rat plasma at 10 mg/kg, ip; type: ADME, organism-based; parameters: dose 10 mg/kg, route intraperitoneal
In short: as §2

[25] = Cmax in Wistar rat brain at 10 mg/kg, ip; type: ADME, organism-based; parameters: dose 10 mg/kg, route intraperitoneal
In short: as §2

Chain of Cannabinoid receptor 2 (P34972 whole entry): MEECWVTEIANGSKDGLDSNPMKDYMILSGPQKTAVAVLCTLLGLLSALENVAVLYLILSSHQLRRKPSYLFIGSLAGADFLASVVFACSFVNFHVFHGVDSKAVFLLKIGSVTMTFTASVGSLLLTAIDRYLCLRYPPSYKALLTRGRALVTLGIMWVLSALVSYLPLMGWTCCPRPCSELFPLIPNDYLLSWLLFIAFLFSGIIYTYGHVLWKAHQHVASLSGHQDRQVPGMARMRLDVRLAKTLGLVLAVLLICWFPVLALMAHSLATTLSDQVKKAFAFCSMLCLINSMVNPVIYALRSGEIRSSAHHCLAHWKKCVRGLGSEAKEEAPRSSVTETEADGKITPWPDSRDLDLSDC
Chain of Cannabinoid receptor 1 (P21554 whole entry): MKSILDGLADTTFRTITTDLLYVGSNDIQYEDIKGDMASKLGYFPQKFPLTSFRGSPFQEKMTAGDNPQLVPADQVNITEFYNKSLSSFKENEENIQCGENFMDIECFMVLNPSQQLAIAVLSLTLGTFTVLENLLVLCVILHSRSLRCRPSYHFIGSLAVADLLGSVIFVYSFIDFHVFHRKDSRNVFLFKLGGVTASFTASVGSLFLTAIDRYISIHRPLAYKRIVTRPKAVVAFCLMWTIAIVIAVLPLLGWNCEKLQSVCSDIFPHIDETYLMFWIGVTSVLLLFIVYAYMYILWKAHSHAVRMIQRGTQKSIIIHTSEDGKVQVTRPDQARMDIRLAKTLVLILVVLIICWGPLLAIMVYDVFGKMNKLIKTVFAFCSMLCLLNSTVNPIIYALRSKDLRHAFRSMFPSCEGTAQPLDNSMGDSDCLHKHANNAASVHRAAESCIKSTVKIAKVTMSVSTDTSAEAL

Work on `Cc1c(C(=O)NCCC(C)(C)C)nn(-c2ccc(F)cc2F)c1-n1c(C)ccc1C` yielded a pKi (Cannabinoid receptor 1) of 7.04 and a pKi (Cannabinoid receptor 2) of 6.79.
Compound `Cc1c(C(=O)NCCCCCO)nn(-c2ccc(Cl)cc2Cl)c1-n1c(C)ccc1C` has a pKi (Cannabinoid receptor 1) of 6.43 and a pKi (Cannabinoid receptor 2) of 5.49.
Work on `CCCCCCCNC(=O)c1nn(-c2ccc(Cl)cc2Cl)c(-n2c(C)ccc2C)c1C` yielded a pKi (Cannabinoid receptor 1) of 7.01 and a pKi (Cannabinoid receptor 2) of 6.69.
In the case of `CCCCCNC(=O)c1nn(-c2ccc(Cl)cc2Cl)c(-n2c(C)ccc2C)c1C`, the pKi (Cannabinoid receptor 1) was 6.74 and the pKi (Cannabinoid receptor 2) was 6.31.
In the case of `Cc1c(C(=O)NCCC(C)(C)C)nn(-c2ccc(Cl)cc2Cl)c1-n1c(C)ccc1C`, the pKi (Cannabinoid receptor 1) was 7.43, the Activity (Rattus norvegicus [1]) was “inactive” and the Activity (Rattus norvegicus [2]) was “inactive”. For the same compound, the Activity (Rattus norvegicus [3]) was “inactive”, the Activity (Rattus norvegicus [4]) was “inactive” and the Activity (Rattus norvegicus [5]) was “inactive”. For the same compound, the pKi (Cannabinoid receptor 2) was 6.87, the Activity (Rattus norvegicus [6]) was 10% and the Activity (Rattus norvegicus [7]) was “Active”. For the same compound, the Activity (Rattus norvegicus [8]) was “Active”, the Activity (Rattus norvegicus [9]) was 30% and the Activity (Rattus norvegicus [10]) was “inactive”.
`CCCNC(=O)c1nn(-c2ccc(Cl)cc2Cl)c(-n2c(C)ccc2C)c1C` showed a pKi (Cannabinoid receptor 1) of 6.54 and a pKi (Cannabinoid receptor 2) of 5.71.
`Cc1c(C(=O)NC(C)(C)C)nn(-c2ccc(Cl)cc2Cl)c1-n1c(C)ccc1C` gave a pKi (Cannabinoid receptor 1) of 6.82 and a pKi (Cannabinoid receptor 2) of 7.69.
With `CCCCCCNC(=O)c1nn(-c2ccc(Cl)cc2Cl)c(-n2cccc2)c1C` the pKi (Cannabinoid receptor 1) was 6.91, the half-life [11] was 14.4 h and the Activity (Rattus norvegicus [12]) was “inactive”. The Activity (Rattus norvegicus [13]) was “inactive”, the Activity (Rattus norvegicus [14]) was 10% and the Activity (Rattus norvegicus [1]) was “inactive”. The Tmax [15] was 0.5 h, the Activity (Rattus norvegicus [2]) was “inactive” and the Activity (Rattus norvegicus [3]) was “inactive”. For the same compound, the Activity (Rattus norvegicus [4]) was “inactive”, the AUC(0-t) [16] was 340 ng·h/mL and the Tmax [17] was 0.5 h. It also gave a half-life [18] of 13.9 h, a pKi (Cannabinoid receptor 2) of 6.42 and an AUC [19] of 330 ng·h/mL. For the same compound, the Activity (Rattus norvegicus [20]) was “inactive”, the Activity (Rattus norvegicus [7]) was “inactive” and the Activity (Rattus norvegicus [21]) was “inactive”. It also gave an MRT [22] of 14.3 h, an MRT [23] of 14.8 h and an Activity (Rattus norvegicus [9]) of 25%. The Activity (Brain) was 97%, the Cmax [24] was 170 ng/mL and the Activity (Rattus norvegicus [10]) was “inactive”. It also gave a Cmax [25] of 110 ng/mL.
Compound `CCCCCCC(C)NC(=O)c1nn(-c2ccc(Cl)cc2Cl)c(-n2c(C)ccc2C)c1C` (configuration not stated) has a pKi (Cannabinoid receptor 1) of 6.98 and a pKi (Cannabinoid receptor 2) of 6.87.
In the case of `Cc1c(C(=O)NCCC(C)(C)C)nn(-c2ccc(Cl)cc2Cl)c1-n1cccc1`, the pKi (Cannabinoid receptor 1) was 7.34 and the pKi (Cannabinoid receptor 2) was 7.28.
For `Cc1c(C(=O)NCCCCCO)nn(-c2ccc(Cl)cc2Cl)c1-n1cccc1`, the pKi (Cannabinoid receptor 1) was 6.27 and the pKi (Cannabinoid receptor 2) was 5.63.
For `CCCCCCNC(=O)c1nn(-c2ccc(F)cc2F)c(-n2c(C)ccc2C)c1C`, the pKi (Cannabinoid receptor 1) was 6.51 and the pKi (Cannabinoid receptor 2) was 6.31.
